Data as given in ChEMBL document CHEMBL4219101, “Discovery of 18β-glycyrrhetinic acid conjugated aminobenzothiazole derivatives as Hsp90-Cdc37 interaction disruptors that inhibit cell migration and reverse drug resistance” (Bioorg Med Chem, 2018).

Experiments:
[1] = Inhibition of His-tagged full-length Hsp90 (unknown origin)/GST-tagged Cdc37M (unknown origin) interaction after 1 hr by HTRF assay; set-up: species or system Homo sapiens
In short: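 TR-FRET in PBS containing 400 mM KF, pH 7.3. His-tagged full-length Hsp90 and GST-Cdc37M, each 250 nM final, incubated with compound for 1 h at 37 °C. Anti-GST-Cryptate and anti-6His-XL665 then added for a further 0.5 h at 37 °C. Excitation 320 nm, emission 665/620 nm, reported as ratio ×10,000. Negative and blank controls run in each assay.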

A549 = assay: Antiproliferative activity against human A549 cells after 48 hrs by MTT assay; type: functional, cell-based; details: A549, 48 h
In short: (§1)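 Cells in log phase seeded at about 1.0 × 10^5 cells/mL in 96-well plates, left 12 h at 37 °C, 5% CO2. Compounds dissolved in DMSO, added at 2.5, 5, 10, 20 and 50 µM, 48 h exposure. Absorbance read at 570/630 nm dual wavelength. Survival expressed relative to negative control. IC50 by Bliss method (n = 5), tests done in triplicate.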

MCF7 = assay: Antiproliferative activity against human MCF7 cells after 48 hrs by MTT assay; type: functional, cell-based; details: MCF7, 48 h; in short: as §1
HepG2 = assay: Antiproliferative activity against human HepG2 cells after 48 hrs by MTT assay; type: functional, cell-based; details: HepG2, 48 h; in short: as §1
HCT-116 = assay: Antiproliferative activity against human HCT116 cells after 48 hrs by MTT assay; type: functional, cell-based; details: HCT-116, 48 h; in short: as §1

SMILES: CCOC(=O)[C@@]1(C)CC[C@]2(C)CC[C@]3(C)C(=CC(=O)[C@@H]4[C@@]5(C)CC[C@H](OC(=O)CCC(=O)Nc6nc7ccc(OC)cc7s6)C(C)(C)[C@@H]5CC[C@]43C)[C@@H]2C1
- IC50 [1]: 8.24 µM
- IC50 (A549): 15.5 µM
- IC50 (MCF7): 18.5 µM
- IC50 (HepG2): 20.4 µM
- IC50 (HCT-116): 21.3 µM

SMILES: CC(=O)O[C@H]1CC[C@]2(C)[C@H]3C(=O)C=C4[C@@H]5C[C@@](C)(C(=O)Nc6nc7c(Cl)cccc7s6)CC[C@]5(C)CC[C@@]4(C)[C@]3(C)CC[C@H]2C1(C)C
- IC50 [1]: > 100 µM
- IC50 (A549): > 100 µM
- IC50 (MCF7): > 100 µM
- IC50 (HepG2): > 100 µM
- IC50 (HCT-116): > 100 µM

SMILES: CC(=O)O[C@H]1CC[C@]2(C)[C@H]3C(=O)C=C4[C@@H]5C[C@@](C)(C(=O)Nc6nc7ccccc7s6)CC[C@]5(C)CC[C@@]4(C)[C@]3(C)CC[C@H]2C1(C)C
- IC50 [1]: > 100 µM
- IC50 (A549): > 100 µM
- IC50 (MCF7): > 100 µM
- IC50 (HepG2): > 100 µM
- IC50 (HCT-116): > 100 µM

SMILES: Cc1ccc2nc(NC(=O)[C@@]3(C)CC[C@]4(C)CC[C@]5(C)C(=CC(=O)[C@@H]6[C@@]7(C)CC[C@H](O)C(C)(C)[C@@H]7CC[C@]65C)[C@@H]4C3)sc2c1
- IC50 [1]: 83.2 µM
- IC50 (A549): 22.4 µM
- IC50 (MCF7): 23.2 µM
- IC50 (HepG2): 27.6 µM
- IC50 (HCT-116): 18.7 µM

SMILES: CC1(C)[C@@H](O)CC[C@]2(C)[C@H]3C(=O)C=C4[C@@H]5C[C@@](C)(C(=O)Nc6nc7c(Cl)cccc7s6)CC[C@]5(C)CC[C@@]4(C)[C@]3(C)CC[C@@H]12
- IC50 [1]: 65.6 µM
- IC50 (A549): 75.4 µM
- IC50 (MCF7): 71.2 µM
- IC50 (HepG2): 69.6 µM
- IC50 (HCT-116): > 100 µM

SMILES: CCOC(=O)[C@@]1(C)CC[C@]2(C)CC[C@]3(C)C(=CC(=O)[C@@H]4[C@@]5(C)CC[C@H](OC(=O)CCC(=O)Nc6nc7c(OC)cccc7s6)C(C)(C)[C@@H]5CC[C@]43C)[C@@H]2C1
- IC50 [1]: 10.4 µM
- IC50 (A549): 16.4 µM
- IC50 (MCF7): 20.1 µM
- IC50 (HepG2): 21.9 µM
- IC50 (HCT-116): 23.1 µM

SMILES: CCOC(=O)[C@@]1(C)CC[C@]2(C)CC[C@]3(C)C(=CC(=O)[C@@H]4[C@@]5(C)CC[C@H](OC(=O)CCC(=O)Nc6nc7c(C)cccc7s6)C(C)(C)[C@@H]5CC[C@]43C)[C@@H]2C1
- IC50 [1]: 21.9 µM
- IC50 (A549): 22.8 µM
- IC50 (MCF7): 26.5 µM
- IC50 (HepG2): 31.8 µM
- IC50 (HCT-116): 26.3 µM

SMILES: CC1(C)[C@@H](O)CC[C@]2(C)[C@H]3C(=O)C=C4[C@@H]5C[C@@](C)(C(=O)Nc6nc7c(Br)cccc7s6)CC[C@]5(C)CC[C@@]4(C)[C@]3(C)CC[C@@H]12
- IC50 [1]: > 100 µM
- IC50 (A549): > 100 µM
- IC50 (MCF7): > 100 µM
- IC50 (HepG2): > 100 µM
- IC50 (HCT-116): > 100 µM

SMILES: O=c1[nH]cc(F)c(=O)[nH]1 [FLUOROURACIL]
- IC50 (A549): 19.5 µM
- IC50 (MCF7): 15.8 µM
- IC50 (HepG2): 23.6 µM
- IC50 (HCT-116): 17.2 µM

SMILES: CCOC(=O)[C@@]1(C)CC[C@]2(C)CC[C@]3(C)C(=CC(=O)[C@@H]4[C@@]5(C)CC[C@H](OC(=O)CCC(=O)Nc6nc7c(Br)cccc7s6)C(C)(C)[C@@H]5CC[C@]43C)[C@@H]2C1
- IC50 [1]: 15.3 µM
- IC50 (A549): 20.7 µM
- IC50 (MCF7): 24.4 µM
- IC50 (HepG2): 29.9 µM
- IC50 (HCT-116): 26.8 µM

SMILES: Cc1cccc2sc(NC(=O)[C@@]3(C)CC[C@]4(C)CC[C@]5(C)C(=CC(=O)[C@@H]6[C@@]7(C)CC[C@H](O)C(C)(C)[C@@H]7CC[C@]65C)[C@@H]4C3)nc12
- IC50 [1]: > 100 µM
- IC50 (A549): > 100 µM
- IC50 (MCF7): > 100 µM
- IC50 (HepG2): > 100 µM
- IC50 (HCT-116): > 100 µM

SMILES: CC1=C(O)C(=O)C=C2C1=CC=C1[C@@]2(C)CC[C@@]2(C)[C@@H]3C[C@](C)(C(=O)O)CC[C@]3(C)CC[C@]12C [CELASTROL]
- IC50 [1]: 6.22 µM
- IC50 (A549): 6.59 µM
- IC50 (MCF7): 6.84 µM
- IC50 (HepG2): 6.17 µM
- IC50 (HCT-116): 5.26 µM

SMILES: COc1cccc2sc(NC(=O)[C@@]3(C)CC[C@]4(C)CC[C@]5(C)C(=CC(=O)[C@@H]6[C@@]7(C)CC[C@H](OC(C)=O)C(C)(C)[C@@H]7CC[C@]65C)[C@@H]4C3)nc12
- IC50 [1]: > 100 µM
- IC50 (A549): > 100 µM
- IC50 (MCF7): > 100 µM
- IC50 (HepG2): > 100 µM
- IC50 (HCT-116): > 100 µM
